ABHD4 inh = inhibitors of mouse ABHD4 | inhibition, % at 8.92 µM | Q8VD66 | 370,000 tested, 0.54% active | purified mABHD4, FP-Rh probe fluorescence polarization;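 active = inhibition exceeding the mean over every tested compound plus 3 SD, cut at about 30% in these data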;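 note: 0% = plate median of compound wells and 100% = S159A mutant with DMSO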
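Assay system: Wild-type mouse ABHD4 protein | Medium: HEPES pH 7.0 buffer, 150 mM NaCl, 0.01% Pluronic F-127 | Incubation: Enzyme–compound pre-incubation 45 min, then probe 60 min, both 25 °C | Technique: Fluorescence polarization with parallel and perpendicular emission, 525/598 nm | Evaluation: % inhibition of FP-Rh probe binding versus controls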
PME-1 primary = PME-1 (human) inhibition; AID 2130; 320,000 tested, 0.53% active; Q9Y570; recombinant PME-1, FP-Rh probe fluorescence polarization; inhibition, % at 5.9 µM;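 active = inhibition above the campaign mean of all compounds plus 3 SD, cut at about 26% in these data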;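 note: competitive labeling of PME-1 active site by serine hydrolase directed probe; 0% = PME-1 with DMSO and 100% = wells lacking PME-1 enzyme; inhibitors block probe labeling so polarization falls and inhibition rises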
Target sequence (Q9Y570 whole entry, looked up): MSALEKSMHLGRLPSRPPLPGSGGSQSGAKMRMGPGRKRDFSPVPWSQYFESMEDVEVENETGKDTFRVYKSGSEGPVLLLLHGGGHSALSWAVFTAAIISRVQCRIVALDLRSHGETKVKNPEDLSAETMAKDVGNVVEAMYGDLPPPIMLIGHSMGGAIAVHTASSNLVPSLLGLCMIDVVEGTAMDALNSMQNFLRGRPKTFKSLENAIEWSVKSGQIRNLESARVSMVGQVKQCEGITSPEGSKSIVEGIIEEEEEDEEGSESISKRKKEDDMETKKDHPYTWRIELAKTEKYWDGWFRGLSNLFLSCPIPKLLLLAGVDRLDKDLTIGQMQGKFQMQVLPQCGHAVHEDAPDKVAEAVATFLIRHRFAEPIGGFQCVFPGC
Fam108B inh = counter-screen for RBBP9 inhibitors: inhibitors of mouse Fam108B; 300,000 tested, 0.33% active; AID 1947; inhibition, % at 9.51 µM; recombinant Fam108B, FP-Rh probe fluorescence polarization;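 active = inhibition above the screen mean inhibition plus 3 SD, computed separately per campaign, cut at about 18% in these data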;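 note: inhibitors lower polarization as less probe binds the enzyme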
TCR-CD3 inh = blocks the human TCR-CD3 interaction; AID 651800; TAMRA-labeled TCR probe fluorescence, biochemical; inhibition, % at 9.4 µM; 360,000 tested, 0.37% active; in the data active = inhibition above about 19%;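 note: recombinant mutant TCR 2C K166C tagged with TAMRA read by polarization; 0% = receptor in buffer alone and 100% = receptor with positive control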
HTRA1 inhibitor = inhibitors of human serine peptidase HTRA1; inhibition, % at 5.96 µM; Q92743; AID 504803; 340,000 tested, 0.5% active; recombinant HTRA1, FP-rhodamine activity-based probe, fluorescence polarization; in the data active = inhibition above about 36%;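 note: 0% = enzyme with DMSO and 100% = wells lacking enzyme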
SIAE primary = human SIAE inhibition, primary screen; SIAE FP-Rh probe binding, fluorescence polarization; 370,000 tested, 0.69% active; inhibition, % at 9.66 µM;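 active = inhibition above a cutoff: mean of compounds within the control limits plus 3 SD of those, cut at about 17% in these data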;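 note: 0% = plate median of compound wells and 100% = probe without SIAE protein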
The depositor's hits bear a star. Most compounds without a hit are left out; they make up all but 1.8% or so of the library.

How did Cc1ccc(S(=O)(=O)Oc2cccc(/C=N/Nc3ccc(C(=O)O)cc3)c2)cc1 do in these assays?
ABHD4 inh: 23; PME-1 primary: 31*; Fam108B inh: 18; TCR-CD3 inh: 7; HTRA1 inhibitor: -15; SIAE primary: 10

What do the screens show for `CC(C)(C)c1ccc2c(c1)N(CC(=O)N1CCCC1)C(=O)CO2`?
ABHD4 inh: -2; PME-1 primary: 3; Fam108B inh: -2; TCR-CD3 inh: 4; HTRA1 inhibitor: 10; SIAE primary: 3

Results for S=c1[nH]nc(-c2c[nH]c3ccccc23)o1 ?
ABHD4 inh: 0; PME-1 primary: 3; Fam108B inh: -4; TCR-CD3 inh: 9; HTRA1 inhibitor: -4; SIAE primary: 3

What do the screens show for `COc1ccc(/C=N/Nc2ccc(C(=O)O)cc2)cc1Br`?
ABHD4 inh: 9; PME-1 primary: 2; Fam108B inh: 7; TCR-CD3 inh: -1; HTRA1 inhibitor: 3; SIAE primary: 1

Results for O=C(CN1CCN(c2ccc(O)cc2)CC1)Nc1cc(S(=O)(=O)N2CCCC2)ccc1Cl ?
ABHD4 inh: 18; PME-1 primary: 37*; Fam108B inh: 3; TCR-CD3 inh: -12; HTRA1 inhibitor: -18; SIAE primary: 7

Results for O=C(NCCO)Nc1ccc2nsnc2c1 ?
ABHD4 inh: 0; PME-1 primary: 5; Fam108B inh: 0; TCR-CD3 inh: 5; HTRA1 inhibitor: -3; SIAE primary: 7

Results for O=C1c2cccc3c(N4CCCCC4)ccc(c23)C(=O)N1c1cccc(O)c1 ?
ABHD4 inh: -12; PME-1 primary: 27*; Fam108B inh: -22; TCR-CD3 inh: 6; HTRA1 inhibitor: -28; SIAE primary: -23

Results for Cc1cc(Br)ccc1N=C1NC(=O)CS1 ?
ABHD4 inh: 5; PME-1 primary: 60*; Fam108B inh: -2; TCR-CD3 inh: 2; HTRA1 inhibitor: -3; SIAE primary: 5

How did CC1=C(C#N)C(=O)N(C2CCS(=O)(=O)C2)C(=O)/C1=C\c1ccco1 (configuration not stated) do in these assays?
PME-1 primary: -20; Fam108B inh: 65*

Results for COc1ccc(CCNC(=O)COC(=O)c2ccc(Br)o2)cc1OC ?
ABHD4 inh: -2; PME-1 primary: 3; Fam108B inh: 0; TCR-CD3 inh: 7; HTRA1 inhibitor: 3; SIAE primary: -1

Results for CN1CCN(c2ccc(-c3cc(NC=O)c4ncc(-c5ccc(F)c(Cl)c5)n4c3)cc2)CC1 ?
ABHD4 inh: 8; TCR-CD3 inh: -10; SIAE primary: 18*

What do the screens show for `COC(=O)C12C=C3CC(C)=C3C(=O)N1Cc1[nH]c3ccccc3c1C2` (configuration not stated)?
ABHD4 inh: 6; SIAE primary: 8

How did CCOc1cc(/C=C/c2ccc3cccc([N+](=O)[O-])c3n2)cc(Cl)c1O do in these assays?
ABHD4 inh: 5; PME-1 primary: 27*; Fam108B inh: 16; TCR-CD3 inh: 3; HTRA1 inhibitor: 3; SIAE primary: 5

Results for CC1(C)CC(=O)C(C=Nc2ccccc2C(=O)O)=C(O)C1 ?
ABHD4 inh: 1; PME-1 primary: 1; Fam108B inh: 4; TCR-CD3 inh: 5; HTRA1 inhibitor: 10; SIAE primary: 6

What do the screens show for `Cc1[nH]c2ccc(C(=O)O)cc2c1C`?
ABHD4 inh: -1; PME-1 primary: -2; Fam108B inh: 1; TCR-CD3 inh: -1; HTRA1 inhibitor: -1; SIAE primary: 5

Results for Oc1ccc(C=NNc2ccccn2)c(O)c1 ?
ABHD4 inh: 26; TCR-CD3 inh: -12; HTRA1 inhibitor: 7; SIAE primary: 5

How did CN1CCc2cc3c(c4c2[C@H]1[C@H](O)c1ccccc1-4)OCO3 do in these assays?
ABHD4 inh: 46*; PME-1 primary: 10; Fam108B inh: 6; TCR-CD3 inh: 15; HTRA1 inhibitor: 17; SIAE primary: 12

What do the screens show for `CC(=O)Nc1cccc(C(C)C2=CCCCC2)c1` (configuration not stated)?
ABHD4 inh: -12; SIAE primary: -2

Results for CCc1ccc(OC)c(S(=O)(=O)Nc2ccc(Cc3ccncc3)cc2)c1 ?
ABHD4 inh: -9; PME-1 primary: 27*; Fam108B inh: 2; TCR-CD3 inh: 4; HTRA1 inhibitor: -11; SIAE primary: -11

Results for CCOC(=O)N1CC=C2C(C#N)=C(N)C(C#N)(C#N)[C@H](c3ccc(OC(C)C)c(OCC)c3)[C@H]2C1 ?
ABHD4 inh: -2; PME-1 primary: 41*; Fam108B inh: 1; TCR-CD3 inh: 2; HTRA1 inhibitor: -4; SIAE primary: -2

How did O=C(CSc1cccc(C(F)(F)F)c1)Nc1cc(S(=O)(=O)N2CCCC2)ccc1Cl do in these assays?
ABHD4 inh: -6; PME-1 primary: 49*; Fam108B inh: -6; TCR-CD3 inh: 6; HTRA1 inhibitor: -18; SIAE primary: 9

Results for CCn1cc(C(=O)NCCC(=O)NCCCO)c(=O)c2cc3c(cc21)OCO3 ?
ABHD4 inh: -6; PME-1 primary: -4; Fam108B inh: -2; TCR-CD3 inh: -9; HTRA1 inhibitor: 4; SIAE primary: -14

Results for Oc1c(Cl)cc(CN2CCCCC2)c2cccnc12 ?
PME-1 primary: 1; Fam108B inh: 5; HTRA1 inhibitor: 46*

What do the screens show for `COc1ccc2c(c1)CNC2CS(=O)(=O)NCCc1ccccc1` (configuration not stated)?
ABHD4 inh: -2; SIAE primary: -3

Results for O=C(N/N=C/c1ccc[nH]1)c1cc2ccccc2cc1O ?
ABHD4 inh: 23; PME-1 primary: 20; Fam108B inh: 0; TCR-CD3 inh: 2; HTRA1 inhibitor: 30; SIAE primary: 16

What do the screens show for `COc1ccc(S(=O)(=O)N(C)C[C@@H]2Oc3c(NC(=O)Nc4ccccc4)cccc3C(=O)N([C@@H](C)CO)C[C@H]2C)cc1`?
ABHD4 inh: -13; SIAE primary: -7

How did Cc1ccc(C)c(N=Nc2nc3ccccc3n2C)c1 do in these assays?
ABHD4 inh: 13; PME-1 primary: 12; Fam108B inh: 0; TCR-CD3 inh: 5; HTRA1 inhibitor: 11; SIAE primary: 9

Results for COC(=O)[C@]12C[C@H](CC(=O)NCCC(C)C)C(=O)N(CCC3=CCCCC3)C1=C[C@H](C(C)C)O[C@@H]2C1CC1 ?
ABHD4 inh: 3; SIAE primary: -2

What do the screens show for `CCN(CC)c1ccc(/C=C(\C#N)C(N)=O)cc1`?
ABHD4 inh: -2; TCR-CD3 inh: 3; HTRA1 inhibitor: -5; SIAE primary: 1

How did COc1cccc(Cn2nnc3c(=O)[nH]c(C4CCCN(C(=O)c5ccccc5Cl)C4)nc32)c1 (configuration not stated) do in these assays?
ABHD4 inh: -2; PME-1 primary: 58*; Fam108B inh: -5; TCR-CD3 inh: 0; HTRA1 inhibitor: -8; SIAE primary: 2
